This passage reports Activity and inhibition results from ChEMBL document CHEMBL2057172, “Investigation of 7-benzylidenenaltrexone derivatives as resistance reverser for chloroquine-resistant Plasmodium chabaudi” (Bioorg Med Chem Lett, 2012).

The test system of experiment [1] is Plasmodium chabaudi. Nature of the experiment: Antimalarial activity against chloroquine-resistant Plasmodium chabaudi infected in mouse assessed as reversal of chloroquine-resistance at 10 mg/kg, po administered 4 days after post infection. Format: functional, organism-based. The arrangement: dose 10 mg/kg. Summed up: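 Mice infected with CQ-resistant P. chabaudi. Test compounds were given perorally at 10 mg/kg, alongside CQ at 3 mg/kg given intraperitoneally. Resistance reversal was read at day 4 after infection. Groups were compared by one-way ANOVA followed by Dunnett's test.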

In experiment [2] the target is T1, Glutathione reductase, putative (Plasmodium chabaudi) (UniProt A0A077YEX9). The experiment can be described thus: Inhibition of Plasmodium chabaudi glutathione reductase assessed as residual reduced glutathione level after 30 mins in absence of glutathione S-transferase. Summed up: (§1)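 Compounds were incubated with GSH, with or without GST, at 37 °C for 30 min. The residual GSH ratio was obtained from the absorbance of the medium.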
T1 sequence (A0A077YEX9 as listed by the source): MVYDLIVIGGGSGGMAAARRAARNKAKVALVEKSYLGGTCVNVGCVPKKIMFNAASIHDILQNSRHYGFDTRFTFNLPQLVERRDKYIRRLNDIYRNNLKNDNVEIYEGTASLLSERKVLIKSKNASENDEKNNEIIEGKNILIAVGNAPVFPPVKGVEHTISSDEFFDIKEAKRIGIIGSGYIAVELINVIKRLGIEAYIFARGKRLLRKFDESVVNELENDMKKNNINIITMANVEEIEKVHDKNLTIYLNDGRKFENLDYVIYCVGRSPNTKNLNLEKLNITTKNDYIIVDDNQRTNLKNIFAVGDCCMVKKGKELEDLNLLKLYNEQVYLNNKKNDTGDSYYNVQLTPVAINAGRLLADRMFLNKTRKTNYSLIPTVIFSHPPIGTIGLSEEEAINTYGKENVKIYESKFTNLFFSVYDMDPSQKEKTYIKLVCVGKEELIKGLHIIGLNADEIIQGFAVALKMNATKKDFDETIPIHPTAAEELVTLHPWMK

Experiment [3] addresses T1, Glutathione reductase, putative (Plasmodium chabaudi). The experiment can be described thus: Inhibition of Plasmodium chabaudi glutathione reductase assessed as residual reduced glutathione level after 30 mins in presence of glutathione S-transferase. Summed up:
as §1

Active and inactive are the calls of the source. No cut-off for these calls is given here.

As to `O=C1/C(=C/c2ccc(F)cc2)C[C@@]2(O)[C@H]3Cc4ccc(O)c5c4[C@@]2(CCN3CC2CC2)[C@H]1O5`, in experiment [1], the result was Active.

With `O=C1[C@@H](Cc2ccccc2)C[C@@]2(O)[C@H]3Cc4ccc(O)c5c4[C@@]2(CCN3CC2CC2)[C@H]1O5`, the inhibition entry in experiment [2] and in experiment [3] was “inactive” throughout. As for `O=C1/C(=C/c2ccccc2)C[C@@]2(O)[C@H]3Cc4ccc(O)c5c4[C@@]2(CCN3CC2CC2)[C@H]1O5`, the outcome in experiment [1] was Active. As for `COc1ccc(/C=C2\C[C@@]3(O)[C@H]4Cc5ccc(O)c6c5[C@@]3(CCN4CC3CC3)[C@@H](O6)C2=O)cc1`, in experiment [1], the result was Active.
